Assay results reported in ChEMBL document CHEMBL3120102, “Structure-based design, synthesis and biological evaluation of novel anthra[1,2-d]imidazole-6,11-dione homologues as potential antitumor agents” (2013).

Tests used:
Format in all cases: functional
SW-620 = experiment: Cytotoxicity against human SW620 cells assessed as growth inhibition after 48 hrs by SRB assay
How it was run: (§1)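 NCI 60-cell-line screen, two stages. Five-dose testing at […]. Cellular protein measured by sulforhodamine B colorimetry after 48 h drug exposure. A time-zero control and drug-free plates are used to derive GI50, TGI and LC50 from dose-response curves plotted as log10 concentration per cell line.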

[1] = (§2) Cytotoxicity against human NCI-ADR-RES cells assessed as growth inhibition after 48 hrs by SRB assay
How it was run: (§3)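 NCI 60-cell-line screen, five-dose stage: each cell line exposed for 48 h to five concentrations spanning five log steps; cellular protein measured by sulforhodamine B colorimetry. A time-zero cell control and plates without drug are used to derive GI50, TGI and LC50 from log-concentration dose-response curves.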

NCI/ADR-RES = experiment: as §2; how it was run: as §3
[2] = Cytotoxicity against human Hs578T cells assessed as cell growth at 10 uM after 48 hrs by SRB assay; settings: Hs-578T, read-out: Activity
K562 = experiment: Cytotoxicity against human K562 cells assessed as growth inhibition after 48 hrs by SRB assay
How it was run: (§4)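 NCI 60-cell-line five-dose screen at […]. Drug exposure was 48 h, followed by sulforhodamine B protein staining. GI50, TGI and LC50 were calculated against a time-zero control and untreated plates, with dose–response curves plotted from log10 concentration.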

TK-10 = experiment: Cytotoxicity against human TK10 cells assessed as growth inhibition after 48 hrs by SRB assay; how it was run: as §1
Hs-578T = experiment: (§5) Cytotoxicity against human Hs578T cells assessed as growth inhibition after 48 hrs by SRB assay; how it was run: as §4
[3] = as §5; settings: Hs-578T; how it was run: as §4
OVCAR-8 = experiment: Cytotoxicity against human OVCAR8 cells assessed as growth inhibition after 48 hrs by SRB assay; how it was run: as §3
[4] = (§6) Cytotoxicity against human UO31 cells assessed as growth inhibition after 48 hrs by SRB assay; settings: UO-31, 48 h; how it was run: as §1
UO-31 = experiment: as §6; how it was run: as §1
HT-29 = experiment: Cytotoxicity against human HT-29 cells assessed as growth inhibition after 48 hrs by SRB assay; how it was run: as §4
OVCAR-3 = experiment: Cytotoxicity against human OVCAR3 cells assessed as cell growth at 10 uM after 48 hrs by SRB assay; settings: OVCAR-3, 48 h, read-out: Activity
How it was run: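 First stage of the NCI 60 human tumour cell line screen: a single dose is tested against every line. Cell growth is read as cellular protein by sulforhodamine B colorimetry after 48 h of drug exposure, with reference to a time-zero control and to untreated plates.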

786-0 = experiment: Cytotoxicity against human 786-0 cells assessed as growth inhibition after 48 hrs by SRB assay; how it was run: as §4
LOX IMVI = experiment: Cytotoxicity against human LOXIMVI cells assessed as growth inhibition after 48 hrs by SRB assay; how it was run: as §4
U-251 = experiment: Cytotoxicity against human U251 cells assessed as growth inhibition after 48 hrs by SRB assay; how it was run: as §1
A549 = experiment: Cytotoxicity against human A549 cells assessed as growth inhibition after 48 hrs by SRB assay; how it was run: as §4
HCC 2998 = experiment: Cytotoxicity against human HCC2998 cells assessed as growth inhibition after 48 hrs by SRB assay; how it was run: as §4
ACHN = experiment: Cytotoxicity against human ACHN cells assessed as growth inhibition after 48 hrs by SRB assay; how it was run: as §4
DU-145 = experiment: Cytotoxicity against human DU145 cells assessed as growth inhibition after 48 hrs by SRB assay; how it was run: as §4
EKVX = experiment: (§7) Cytotoxicity against human EKVX cells assessed as growth inhibition after 48 hrs by SRB assay; how it was run: as §4
[5] = as §7; how it was run: as §4
MDA-MB-468 = experiment: Cytotoxicity against human MDA-MB-468 cells assessed as growth inhibition after 48 hrs by SRB assay; how it was run: as §3
NCI-H522 = experiment: Cytotoxicity against human NCI-H522 cells assessed as growth inhibition after 48 hrs by SRB assay; how it was run: as §3
SK-MEL-5 = experiment: Cytotoxicity against human SK-MEL-5 cells assessed as growth inhibition after 48 hrs by SRB assay; how it was run: as §3
SK-MEL-2 = experiment: Cytotoxicity against human SK-MEL-2 cells assessed as growth inhibition after 48 hrs by SRB assay; how it was run: as §3
MCF7 = experiment: Cytotoxicity against human MCF7 cells assessed as growth inhibition after 48 hrs by SRB assay; how it was run: as §3
[6] = (§8) Cytotoxicity against human UACC257 cells assessed as growth inhibition after 48 hrs by SRB assay; settings: UACC-257, 48 h; how it was run: as §1
UACC-257 = experiment: as §8; how it was run: as §1
COLO 205 = experiment: Cytotoxicity against human COLO205 cells assessed as growth inhibition after 48 hrs by SRB assay; how it was run: as §4
SF-268 = experiment: Cytotoxicity against human SF268 cells assessed as growth inhibition after 48 hrs by SRB assay; how it was run: as §3
[7] = read-out: LC50 (the source's name)

Which “growth inhibition (GI)” value (SW-620) does the source give for `CN(C)CCCSc1nc2ccc3c(c2[nH]1)C(=O)c1ccccc1C3=O` here?
The value was “Dose-dependent effect”.

And the GI50 (SW-620; SW-620, 48 h)?
The GI50 was 1.99 µM.

And the TGI (SW-620; SW-620, 48 h)?
The TGI was 6.29 µM.

And the GI50 [1]?
Its GI50 is 5.11 µM.

What about the TGI [1] of the same molecule?
The TGI was 21.5 µM.

What about the “growth inhibition (GI)” value (NCI/ADR-RES) of the same molecule?
Its value is “Dose-dependent effect”.

What about the growth at 10 µM [2] of the same molecule?
The growth at 10 µM was 69.3%.

What about the “growth inhibition (GI)” value (K562) of the same molecule?
Its value is “Dose-dependent effect”.

What about the GI50 (K562; K562, 48 h) of the same molecule?
Its GI50 is 2.04 µM.

What about the TGI (K562; K562, 48 h) of the same molecule?
Its TGI is 4.73 µM.

And the CC50 (K562; K562, 48 h, read-out: LC50 (the source's name))?
Its CC50 is 13.6 µM.

What about the “growth inhibition (GI)” value (TK-10) of the same molecule?
The value was “Dose-dependent effect”.

What about the GI50 (TK-10; TK-10, 48 h) of the same molecule?
The GI50 was 1.37 µM.

What about the TGI (TK-10; TK-10, 48 h) of the same molecule?
The TGI was 13.5 µM.

What about the “growth inhibition (GI)” value (Hs-578T) of the same molecule?
The value was “Dose-dependent effect”.

What about the GI50 [3] of the same molecule?
The GI50 was 4.84 µM.

What about the TGI [3] of the same molecule?
The TGI was 22.9 µM.

And the CC50 [3, 7]?
The CC50 was 65 µM.

And the “growth inhibition (GI)” value (OVCAR-8)?
The value was “Dose-dependent effect”.

What about the GI50 (OVCAR-8; OVCAR-8, 48 h) of the same molecule?
The GI50 was 6.12 µM.

What about the TGI (OVCAR-8; OVCAR-8, 48 h) of the same molecule?
Its TGI is 21.5 µM.

What about the GI50 [4] of the same molecule?
Its GI50 is 0.564 µM.

And the TGI [4]?
Its TGI is 11.7 µM.

What about the “growth inhibition (GI)” value (UO-31) of the same molecule?
The value was “Dose-dependent effect”.

And the “growth inhibition (GI)” value (HT-29)?
Its value is “Dose-dependent effect”.

And the GI50 (HT-29; HT-29, 48 h)?
Its GI50 is 1.04 µM.

What about the TGI (HT-29; HT-29, 48 h) of the same molecule?
Its TGI is 2.61 µM.

What about the CC50 (HT-29; HT-29, 48 h, read-out: LC50 (the source's name)) of the same molecule?
The CC50 was 6.53 µM.

What about the growth at 10 µM (OVCAR-3) of the same molecule?
The growth at 10 µM was 59.3%.

And the “growth inhibition (GI)” value (786-0)?
The value was “Dose-dependent effect”.

What about the GI50 (786-0; 786-0, 48 h) of the same molecule?
The GI50 was 9.73 µM.

And the TGI (786-0; 786-0, 48 h)?
The TGI was 23.8 µM.

And the GI50 (LOX IMVI)?
Its GI50 is 1.36 µM.

What about the TGI (LOX IMVI) of the same molecule?
Its TGI is 3 µM.

And the “growth inhibition (GI)” value (LOX IMVI)?
The value was “Dose-dependent effect”.

And the “growth inhibition (GI)” value (U-251)?
Its value is “Dose-dependent effect”.

What about the GI50 (U-251; U-251, 48 h) of the same molecule?
The GI50 was 10.1 µM.

What about the TGI (U-251; U-251, 48 h) of the same molecule?
Its TGI is 22 µM.

And the CC50 (U-251; U-251, 48 h, read-out: LC50 (the source's name))?
Its CC50 is 48 µM.

What about the “growth inhibition (GI)” value (A549) of the same molecule?
Its value is “Dose-dependent effect”.

What about the TGI (A549; A549, 48 h) of the same molecule?
The TGI was 12.6 µM.

And the “growth inhibition (GI)” value (HCC 2998)?
The value was “Dose-dependent effect”.

What about the GI50 (HCC 2998; HCC 2998, 48 h) of the same molecule?
The GI50 was 4.14 µM.

What about the TGI (HCC 2998; HCC 2998, 48 h) of the same molecule?
Its TGI is 17.7 µM.

What about the CC50 (HCC 2998; HCC 2998, 48 h, read-out: LC50 (the source's name)) of the same molecule?
Its CC50 is 43.4 µM.

What about the GI50 (ACHN) of the same molecule?
Its GI50 is 1.74 µM.

What about the TGI (ACHN) of the same molecule?
Its TGI is 15 µM.

What about the “growth inhibition (GI)” value (ACHN) of the same molecule?
The value was “Dose-dependent effect”.

What about the CC50 (ACHN; [7]) of the same molecule?
The CC50 was 38.7 µM.

And the “growth inhibition (GI)” value (DU-145)?
The value was “Dose-dependent effect”.

What about the GI50 (DU-145; DU-145, 48 h) of the same molecule?
The GI50 was 2.38 µM.

And the TGI (DU-145; DU-145, 48 h)?
The TGI was 12.9 µM.

And the CC50 (DU-145; DU-145, 48 h, read-out: LC50 (the source's name))?
Its CC50 is 35.9 µM.

And the “growth inhibition (GI)” value (EKVX)?
Its value is “Dose-dependent effect”.

What about the GI50 [5] of the same molecule?
Its GI50 is 4.2 µM.

And the TGI [5]?
The TGI was 20.1 µM.

And the “growth inhibition (GI)” value (MDA-MB-468)?
Its value is “Dose-dependent effect”.

What about the GI50 (MDA-MB-468; MDA-MB-468, 48 h) of the same molecule?
The GI50 was under 0.01 µM.

And the TGI (MDA-MB-468; MDA-MB-468, 48 h)?
Its TGI is 0.439 µM.

And the “growth inhibition (GI)” value (NCI-H522)?
Its value is “Dose-dependent effect”.

And the GI50 (NCI-H522; NCI-H522, 48 h)?
The GI50 was 12.2 µM.

What about the TGI (NCI-H522; NCI-H522, 48 h) of the same molecule?
The TGI was 24.9 µM.

And the CC50 (NCI-H522; NCI-H522, 48 h, read-out: LC50 (the source's name))?
The CC50 was 50.5 µM.

And the “growth inhibition (GI)” value (SK-MEL-5)?
The value was “Dose-dependent effect”.

What about the GI50 (SK-MEL-5; SK-MEL-5, 48 h) of the same molecule?
Its GI50 is 11.1 µM.

And the TGI (SK-MEL-5; SK-MEL-5, 48 h)?
Its TGI is 23.1 µM.

And the “growth inhibition (GI)” value (SK-MEL-2)?
The value was “Dose-dependent effect”.

And the GI50 (SK-MEL-2; SK-MEL-2, 48 h)?
Its GI50 is 13.3 µM.

And the TGI (SK-MEL-2; SK-MEL-2, 48 h)?
Its TGI is 26.3 µM.

What about the “growth inhibition (GI)” value (MCF7) of the same molecule?
Its value is “Dose-dependent effect”.

And the GI50 (MCF7; MCF7, 48 h)?
The GI50 was 0.202 µM.

What about the TGI (MCF7; MCF7, 48 h) of the same molecule?
Its TGI is 4.21 µM.

And the GI50 [6]?
Its GI50 is 19.8 µM.

And the TGI [6]?
The TGI was 34.1 µM.

What about the “growth inhibition (GI)” value (UACC-257) of the same molecule?
Its value is “Dose-dependent effect”.

And the “growth inhibition (GI)” value (COLO 205)?
Its value is “Dose-dependent effect”.

What about the GI50 (COLO 205; COLO 205, 48 h) of the same molecule?
Its GI50 is 3.41 µM.

What about the TGI (COLO 205; COLO 205, 48 h) of the same molecule?
Its TGI is 17.1 µM.

And the “growth inhibition (GI)” value (SF-268)?
The value was “Dose-dependent effect”.

What about the GI50 (SF-268; SF-268, 48 h) of the same molecule?
The GI50 was 4.34 µM.

What about the TGI (SF-268; SF-268, 48 h) of the same molecule?
Its TGI is 17.7 µM.
